Measured values: paper PMC7174984 (Bioconjugate chemistry, 2020)
Read-outs that look alike come from different tables or passages of the source.

What was measured:
HepG2 cells = test: Cellular uptake of dyes into HepG2 liver cancer cells; assay type: cell-based; conditions: compared with MDA-MB-231 data
How it was run: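 HepG2 cells kept in DMEM with 10% FBS at 37 °C and 5% CO₂, passaged at 70% confluency. Live-cell dye uptake imaged by confocal microscopy with a 20×/0.75 water objective; NIR excitation at 670 nm, detection at 716−789 nm.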

MDA-MB-231 cells [1] = test: Cellular uptake of dyes, blocking experiment; assay type: cell-based, Human; conditions: for effect of BSA added to SFM on cellular uptake: BSA only in the media, FACS; for effect of serum on cellular uptake: media with 10% FBS versus serum free media; for effect of BSP on cellular uptake in SFM: 250 μM BSP
How it was run: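 MDA-MB-231 cells (50,000) seeded in serum medium overnight, then starved 4 h in serum-free medium. Groups: no serum (reference), 10% FBS, and 250 μM BSP preblock for 5 min with or without serum. Test compound added for 30 min, then washed. Read by confocal (670 nm excitation) or by FACS after enzyme-free detachment (633 nm excitation, 750/45 emission). Separate arms used DMOG 24 h beforehand for hypoxia, or BSA alone in medium.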

[2] = Pharmacokinetics, clearance and urinary excretion; assay type: in vivo, CD-1 mice; conditions: 25 nmol iv
How it was run: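 Healthy CD-1 mice (25 g) dosed iv with 25 nmol test compound in saline with 10% BSA. Blood taken at 0, 10, 30, 60, 120, 180, 240 and 300 min, spun 3000 rpm for 20 min; plasma fluorescence read by NIR imaging. For excretion, male mice had the penis ligated before dosing and were killed at 4 h; urine fluorescence read by spectrophotometer.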

OATP1B3 [3] = conditions: ARCePE prostate cancer xenograft; cited from earlier work
HSA [4] = molecular target: T1, HSA (Homo sapiens, UniProt P02768); test: UV-vis/fluorescence spectroscopy of dye interaction with albumin; assay type: binding; conditions: for formation of noncovalent adduct with albumin: UV absorbance maximum shift on mixing with HSA or serum
[5] = system: subcutaneous triple negative breast tumors (E0771); assay type: in vivo, C57Bl/6 mice; conditions: 25 nmol iv
How it was run: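 Female C57Bl/6 mice, 6 wk old (20−30 g), inoculated subcutaneously in left flank with 5 × 10⁶ E0771 cells in PBS. 25 nmol test compound in 10% BSA given iv; NIR imaging (760 nm excitation, 4 mW/cm²) at 0.5, 1, 2, 4, 24 and 48 h. TBR = tumor fluorescence over nearby healthy tissue; at least 3 animals per time point; mean ± s.d.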

[6] = Biodistribution in resected tumors and organs at 48 h post-injection; assay type: in vivo, C57Bl/6 mice; conditions: 25 nmol iv, tumors and organs resected 48 h post-injection
How it was run: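 Tumor-bearing C57Bl/6 mice (subcutaneous E0771) anesthetized with ketamine (100 mg/kg) and xylazine (10 mg/kg), abdomen opened by midline incision; 25 nmol test compound in 10% BSA given iv. Imaged at 48 h with intraoperative NIR system (760 nm excitation, 4 mW/cm²; 800 nm emission). ROI signal/background ratio over organs or tumor; at least 3 animals; one-way ANOVA with Tukey test; mean ± s.d.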

OATP1B3 [7] = conditions: PC-3 prostate cancer xenograft; cited from earlier work
MDA-MB-231 cells [8] = test: BSA-FITC and dye colocalization by confocal microscopy; assay type: cell-based, Human
How it was run: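 50,000 MDA-MB-231 cells (grown in DMEM/10% FBS, 37 °C, 5% CO₂) incubated with test dye (10 μM) and equimolar BSA-FITC, either mixed just before use, preincubated 24 h, or added with BSA-FITC whose Cys34 was blocked by 24 h 6-maleimidohexanoic acid pretreatment. Cells then washed twice with PBS and imaged confocally (NIR: 670 nm excitation, 716−789 nm; FITC: 490 nm excitation, 500−589 nm). Pearson coefficient computed.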

HSA [9] = molecular target: T1, HSA; conditions: absorption maxima red-shifted in presence of albumin; cited from earlier work
albumin = conditions: cited from earlier work

T1 sequence (P02768 25-609): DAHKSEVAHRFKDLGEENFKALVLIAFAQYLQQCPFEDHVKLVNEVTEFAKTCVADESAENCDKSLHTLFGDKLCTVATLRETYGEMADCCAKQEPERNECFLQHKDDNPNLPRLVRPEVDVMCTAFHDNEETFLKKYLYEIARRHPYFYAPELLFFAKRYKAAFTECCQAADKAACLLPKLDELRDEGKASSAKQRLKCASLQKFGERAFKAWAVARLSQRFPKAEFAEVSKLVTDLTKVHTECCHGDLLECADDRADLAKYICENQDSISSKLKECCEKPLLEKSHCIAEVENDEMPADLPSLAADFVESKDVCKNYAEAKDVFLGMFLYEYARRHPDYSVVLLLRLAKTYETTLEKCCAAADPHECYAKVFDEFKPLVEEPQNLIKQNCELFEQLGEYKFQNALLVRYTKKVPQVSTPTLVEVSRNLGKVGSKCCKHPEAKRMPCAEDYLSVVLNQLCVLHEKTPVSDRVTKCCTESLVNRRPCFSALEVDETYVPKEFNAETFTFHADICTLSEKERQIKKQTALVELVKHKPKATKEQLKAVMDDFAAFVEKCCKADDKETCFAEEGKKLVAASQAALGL

Q: What does the source list for `CC1(C)C(/C=C/C2=C(Cl)C(=C/C=C3\N(CCCCCC(=O)O)c4ccccc4C3(C)C)/CCC2)=[N+](CCCCCC(=O)O)c2ccccc21` [1-Cl]?
A: uptake into HepG2 cells, trend (HepG2 cells): followed the same trends; effect of BSA added to SFM on cellular uptake (MDA-MB-231 cells [1]): almost identical to those in serum; effect of serum on cellular uptake (MDA-MB-231 cells [1]): suppressed; decrease of uptake by BSP (MDA-MB-231 cells [1]; serum free media, 250 μM BSP preblock, dye 20 μM, FACS quantitation): 40−50%; urinary excretion ([2]; CD-1 mice): Insignificant urinary excretion; blood plasma (fluorescence) elimination half-life ([2]; healthy CD-1 mice, plasma fluorescence up to 5 h): 3.253 h; reduction of tumor uptake on OATP1B3 knockdown (OATP1B3 [3]): ~ 25%; formation of noncovalent adduct with albumin (HSA [4]): form a non-covalent adduct with albumin; displacement of dye from albumin by BSP (HSA [4]; up to 50 equiv BSP, either order of addition): not displaced from albumin by BSP; time post-injection at which high contrast was observed [5]: 48 h; maximum TBR ([5]; 48 h post-injection): 3.5; tumor accumulation and persistence ([5]; up to 48 h): high tumor accumulation and prolonged retention; persistence in body at 48 h (biodistribution) [6]: persisted; reduction of tumor uptake on OATP1B3 knockdown (OATP1B3 [7]): approximately 40%; Pearson coefficient of colocalization (MDA-MB-231 cells [8]; 1-Cl preincubated with Cys34-blocked BSA-FITC): 0.56; Pearson coefficient of colocalization with BSA-FITC (MDA-MB-231 cells [8]; dye 10 μM and ~1 equiv BSA-FITC, noncovalent adduct): 0.65

Q: For `CC1(C)C(=CC=C2CCCC(C=CC3=[N+](CCCCS(=O)(=O)[O-])c4ccccc4C3(C)C)=C2Cl)N(CCCCS(=O)(=O)[O-])c2ccccc21.[Na+]` [2-Cl], which “effect of BSP on cellular uptake in SFM” value (MDA-MB-231 cells [1]; serum free media) is on record?
A: The value was “suppressed”.

Q: What about the “effect of BSA added to SFM on cellular uptake” value (MDA-MB-231 cells [1]) of the same molecule?
A: Its value is “suppressed”.

Q: What about the “effect of serum on cellular uptake” value (MDA-MB-231 cells [1]) of the same molecule?
A: The value was “suppressed”.

Q: And the “formation of noncovalent adduct with albumin” value (“formation” below) (HSA [4])?
A: Its value is “appear to form noncovalent adducts”.

Q: For `CCCN1C(=CC=C2CCCC(C=CC3=[N+](CCC)c4ccccc4C3(C)C)=C2Cl)C(C)(C)c2ccccc21.[I-]` [4-Cl], which “formation” value (HSA [9]) is on record?
A: Its value is “implying noncovalent complexation”.

Q: Which “fraction bound to albumin” value (albumin; after iv injection) does the source give for `O=C1OC(c2ccc(O)c(S(=O)(=O)O)c2)(c2ccc(O)c(S(=O)(=O)O)c2)c2c(Br)c(Br)c(Br)c(Br)c21` [BSP, Bromosulfophthalein] here?
A: Its value is “more than 99%”.

Q: And the “unbound BSP” value (albumin; equimolar concentrations of BSP and albumin)?
A: The value was “less than 0.1%”.

Q: Which “effect of BSP on cellular uptake in SFM” value (MDA-MB-231 cells [1]; serum free media) does the source give for `CC1(C)C(/C=C/C=C/C=C/C=C2\N(CCCCS(=O)(=O)[O-])c3ccc4ccccc4c3C2(C)C)=[N+](CCCCS(=O)(=O)[O-])c2ccc3ccccc3c21.[Na+]` [ICG] here?
A: The value was “suppressed”.

Q: And the “effect of BSA added to SFM on cellular uptake” value (MDA-MB-231 cells [1])?
A: Its value is “suppressed”.

Q: And the “effect of serum on cellular uptake” value (MDA-MB-231 cells [1])?
A: The value was “suppressed”.

Q: And the “formation” value (HSA [4])?
A: The value was “appear to form noncovalent adducts”.
